The values that follow come from ChEMBL document CHEMBL1250497, “Synthesis and pharmacological study of 1-acetyl/propyl-3-aryl-5-(5-chloro-3-methyl-1-phenyl-1H-pyrazol-4-yl)-2-pyrazoline” (2010).

Type in all cases: functional
The subject of experiment [1] is Rattus norvegicus. As to the kind of experiment: Antiinflammatory activity in albino rat assessed as reduction of carrageenan-induced paw volume at 10 mg/kg, po administered 30 mins before carrageenan challenge measured after 30 mins by plethysmograph (reference value: 0.333 +/- 0.033 ml). The method, boiled down:
(§1)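 Rats, six per group, were dosed orally at 10 mg/kg. Controls received 0.1 mL of 1% gum acacia; diclofenac sodium was the standard. After 30 min, 0.1 mL of 1% carrageenan in normal saline was injected sub-plantar into the right hind paw. Paw volume was read by plethysmograph at 0 h and at 30-150 min. Oedema is expressed as change versus control at matching times (±SE).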
In general terms: The carrageenan paw model is a standard test of acute inflammation.

In experiment [2] the test system is Rattus norvegicus. The experiment is described as follows: Antiinflammatory activity in albino rat assessed as reduction of carrageenan-induced paw volume at 10 mg/kg, po administered 30 mins before carrageenan challenge measured after 60 mins by plethysmograph (reference value: 0.333 +/- 0.033 ml). A digest of the protocol: as §1
The subject of experiment [3] is Rattus norvegicus. The experiment is described as follows: Antiinflammatory activity in albino rat assessed as reduction of carrageenan-induced paw volume at 10 mg/kg, po administered 30 mins before carrageenan challenge measured after 90 mins by plethysmograph (reference value: 0.3667 +/- 0.033 ml). A digest of the protocol: as §1
Experiment [4] relates to Rattus norvegicus. As to the kind of experiment: Antiinflammatory activity in albino rat assessed as reduction of carrageenan-induced paw volume at 10 mg/kg, po administered 30 mins before carrageenan challenge measured after 120 mins by plethysmograph (reference value: 0.367 +/- 0.033 ml). The method, boiled down: as §1
Experiment [5] concerns Rattus norvegicus. The experiment is described as follows: Antiinflammatory activity in albino rat assessed as reduction of carrageenan-induced paw volume at 10 mg/kg, po administered 30 mins before carrageenan challenge measured after 150 mins by plethysmograph (reference value: 0.3667 +/- 0.033 ml). The method, boiled down: as §1
For experiment [6], the system named is Rattus norvegicus. As to the kind of experiment: Analgesic activity in albino rat assessed as latency in reaction time required for thermal stimulus-induced tail flicking at 10 mg/kg, po after 30 mins. A digest of the protocol:
(§2)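 Albino rats, 150-200 g, six per group, held in a restrainer. A 3-4 cm marked segment of tail was immersed in water at 55 °C. Tail withdrawal time (s) was recorded before dosing and at 30, 60 and 90 min after oral dosing at 10 mg/kg in 1% gum acacia. Cut-off was 30 s. Controls received vehicle only. Pentazocin was the reference.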

Experiment [7] has as its system Rattus norvegicus. As to the kind of experiment: Analgesic activity in albino rat assessed as latency in reaction time required for thermal stimulus-induced tail flicking at 10 mg/kg, po after 60 mins. The method, boiled down: as §2
Experiment [8] has as its system Rattus norvegicus. The experiment is described as follows: Analgesic activity in albino rat assessed as latency in reaction time required for thermal stimulus-induced tail flicking at 10 mg/kg, po after 90 mins. A digest of the protocol: as §2

`CC(=O)N1N=C(c2ccc([N+](=O)[O-])cc2)CC1c1c(C)nn(-c2ccccc2)c1Cl` (centres undefined): the Activity in experiment [1] amounted to 0.1 mL; in experiment [2], 0.0667 mL; in experiment [3] it was 0.06 mL; in experiment [4] it was 0.0667 mL; in experiment [5] it was 0.1667 mL. In addition, the Time worked out at 3.467 s in experiment [6], 4.767 s in experiment [7] and 5.267 s in experiment [8].
With `CC(=O)N1N=C(c2ccc(Cl)cc2)CC1c1c(C)nn(-c2ccccc2)c1Cl` (centres undefined), the Activity turned out to be 0.033 mL in experiment [1]; 0.0667 mL in experiment [2]; 0.033 mL in experiment [3]; 0.0667 mL in experiment [4]; 0.0667 mL in experiment [5]. Also, the Time in experiment [6] was 2.5 s; in experiment [7], 3.067 s; in experiment [8] it was 4.2 s.
Turning to `CC(=O)N1N=C(c2ccc(Br)cc2)CC1c1c(C)nn(-c2ccccc2)c1Cl` (centres undefined), the Activity in experiment [1] stood at 0.1 mL; in experiment [2] it was 0.033 mL; in experiment [3], 0.033 mL; in experiment [4], 0.1667 mL; in experiment [5], 0.3 mL. For the same compound, the Time in experiment [6] was 3.967 s; in experiment [7], 4.733 s; in experiment [8], 4.833 s.
Turning to `CC(=O)N1N=C(c2ccc(C)cc2)CC1c1c(C)nn(-c2ccccc2)c1Cl` (centres undefined), the Activity was 0.0667 mL in experiment [1]; 0.1 mL in experiment [2]; 0.0667 mL in experiment [3]; 0.033 mL in experiment [4]; 0.0667 mL in experiment [5]. The values for the Time in experiment [6], in experiment [7] and in experiment [8] were 3.3 s, 4.567 s and 5.467 s, respectively.
Consider `COc1ccc(C2=NN(C(C)=O)C(c3c(C)nn(-c4ccccc4)c3Cl)C2)cc1` (centres undefined), for which the Activity was determined as 0 mL in experiment [1]; 0 mL in experiment [2]; 0.1 mL in experiment [3]; 0.0667 mL in experiment [4]; 0.1 mL in experiment [5]. Moreover, the Time in experiment [6] was 2.9 s; in experiment [7], 3.7 s; in experiment [8], 4.333 s.
As for `CCC(=O)N1N=C(c2ccc(OC)cc2)CC1c1c(C)nn(-c2ccccc2)c1Cl` (centres undefined), the Activity in experiment [1] came to 0.1667 mL; in experiment [2], 0.1667 mL; in experiment [3], 0.133 mL; in experiment [4], 0.1667 mL; in experiment [5], 0.2 mL. For the same compound, the figures for the Time in experiment [6], in experiment [7] and in experiment [8] were 4.667 s, 4.633 s and 4.4 s, respectively.
Turning to `CCC(=O)N1N=C(c2ccc([N+](=O)[O-])cc2)CC1c1c(C)nn(-c2ccccc2)c1Cl` (centres undefined), the Activity worked out at 0.0667 mL in experiment [1]; 0.0667 mL in experiment [2]; 0.033 mL in experiment [3]; 0 mL in experiment [4]; 0.033 mL in experiment [5]. The Time stood at 3.1 s in experiment [6], 3.533 s in experiment [7] and 3.933 s in experiment [8].
Take `CCC(=O)N1N=C(c2ccc(Br)cc2)CC1c1c(C)nn(-c2ccccc2)c1Cl` (centres undefined): the Activity in experiment [1] was found to be 0.1667 mL; in experiment [2], 0.133 mL; in experiment [3] it was 0.2 mL; in experiment [4] it was 0.2667 mL; in experiment [5], 0.2667 mL. The Time in experiment [6] turned out to be 3.8 s; in experiment [7], 4.167 s; in experiment [8] it was 4.5 s.
Turning to `CC(C)=CCN1CC[C@]2(C)c3cc(O)ccc3C[C@H]1[C@H]2C` [(+)-PENTAZOCINE], the Time amounted to 2.9 s in experiment [6], 5.6 s in experiment [7] and 6.4 s in experiment [8].
On to `CCC(=O)N1N=C(c2ccc(C)cc2)CC1c1c(C)nn(-c2ccccc2)c1Cl` (centres undefined), for which the Activity in experiment [1] amounted to 0.0667 mL; in experiment [2], 0.133 mL; in experiment [3] it was 0.133 mL; in experiment [4], 0.3 mL; in experiment [5] it was 0.3 mL. Moreover, the Time is 2.9 s in experiment [6], 3.733 s in experiment [7] and 4.6 s in experiment [8].
On to `O=C([O-])Cc1ccccc1Nc1c(Cl)cccc1Cl.[Na+]` [DICLOFENAC SODIUM], for which the Activity in experiment [1], in experiment [2], in experiment [3], in experiment [4] and in experiment [5] was 0.033 mL each time.
Regarding `CC(=O)N1N=C(c2cccc([N+](=O)[O-])c2)CC1c1c(C)nn(-c2ccccc2)c1Cl` (centres undefined), the Activity in experiment [1] amounted to 0.0667 mL; in experiment [2], 0.0667 mL; in experiment [3], 0.033 mL; in experiment [4], 0.0667 mL; in experiment [5] it was 0.133 mL. The Time in experiment [6] is 3.7 s; in experiment [7], 4.733 s; in experiment [8] it was 4.833 s.
As for `CCC(=O)N1N=C(c2cccc([N+](=O)[O-])c2)CC1c1c(C)nn(-c2ccccc2)c1Cl` (centres undefined), the Activity was determined as 0.033 mL in experiment [1]; 0.033 mL in experiment [2]; 0.033 mL in experiment [3]; 0.1 mL in experiment [4]; 0.1 mL in experiment [5]. Also, the Time in experiment [6] was 2.767 s; in experiment [7], 3.067 s; in experiment [8], 4.333 s.
Turning to `CCC(=O)N1N=C(c2ccccc2)CC1c1c(C)nn(-c2ccccc2)c1Cl` (centres undefined), the Activity in experiment [1] stood at 0.2667 mL; in experiment [2], 0.333 mL; in experiment [3], 0.433 mL; in experiment [4], 0.367 mL; in experiment [5] it was 0.3667 mL. Besides, the Time came out at 2.333 s in experiment [6], 2.7 s in experiment [7] and 3.633 s in experiment [8].
